Six compounds from ChEMBL document CHEMBL1275263, “Synthesis and evaluation of stilbene derivatives as a potential imaging agent of amyloid plaques” (Bioorg Med Chem, 2010) can be followed below.

Assay [1] can be described thus: Binding affinity to amyloid beta (1 to 40). Put shortly:
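Aβ40 peptide in PBS (pH 7.4), brought to 200 final and shaken gently at 37 °C for 48 h to form fibrils, which were confirmed by ThT assay. Dye fluorescence was measured with the fibrils in PBS, with excitation and emission maxima determined by spectral scans. KD came from nonlinear regression fitting a one-site binding model, from 5 replicate experiments (N = 5).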

Assay [2] is described as follows: Binding to amyloid beta (1 to 40) fibrils assessed as fold increase in compound fluorescence at 30 uM by fluorescence assay relative to control.

Structures are written as SMILES.

`CNc1ccc(/C=C/c2ccc(Br)cc2)cc1` showed a Kd in assay [1] of 1130 nM. Besides, in assay [2], the Ratio turned out to be 25.8.

For `Cc1ccc2c(c1)sc(-c1ccc(N(C)C)cc1)[n+]2C` [THIOFLAVIN T], the Kd in assay [1] is 2300 nM.

Turning to `CN(CCO)c1ccc(/C=C/c2ccc(Br)cc2)cc1`, the affinity in assay [1], expressed as Kd, was 1840 nM. In assay [2], the Ratio worked out at 15.7.

`CNc1ccc(/C=C/c2cccc(OC)c2)cc1` registered a Kd in assay [1] of 17900 nM. The Ratio in assay [2] came out at 9.3.

As for `CN(CCO)c1ccc(/C=C/c2cccc(Br)c2)cc1`, the affinity in assay [1], expressed as Kd, was 2890 nM. The Ratio in assay [2] stood at 8.91.

In assay [1], `CNc1ccc(-c2nc3ccccc3s2)cc1` gave a Kd of 300 nM.

Usually Kd stands for the equilibrium constant for the complex coming apart.
